Experimental data: ChEMBL document CHEMBL1687715, “Therapeutic activity of an anti-idiotypic antibody-derived killer peptide against influenza A virus experimental infection” (Antimicrob Agents Chemother, 2008)
pEC50: −log10 of the molar value. Activity calls are given as the source filed them. The rule behind the calls is not given here.

Assays:
Influenza A virus [1] = assay: Antiviral activity against Influenza A virus/NWS/1933(H1N1) infected in BALB/c mouse assessed as survival rate at 2 mg, ip administered once daily for 10 days and dosed 30 mins post infection; format: functional, Influenza A virus (A/NWS/1933(H1N1))
How it was run: (§1)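 Male BALB/c mice, 4 weeks old, 10 per group. Given i.p. in 100 μl 0.9% NaCl once daily from 30 min post-challenge through the next 10 days; diluent for placebo. Survival was checked daily for 30 days, and day-30 survivors were counted as cured. Curves were compared by log-rank test. Four experiments were run.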

Influenza A virus [2] = assay: Antiviral activity against Influenza A virus/NWS/1933(H1N1) infected in BALB/c mouse assessed as reduction in mortality rate at 2 mg, ip administered once daily for 10 days and dosed 30 mins post infection relative to untreated control; format: functional, Influenza A virus (A/NWS/1933(H1N1))
How it was run: (§2)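 BALB/c males, 4 weeks old, about 20 g, 10 per group, randomised. Daily i.p. treatment (50 or 100 μg/mouse, or 2 mg/mouse) in 100 μl 0.9% NaCl, starting 30 min after intranasal challenge and repeated for the next 10 days. Placebo was diluent. Mortality rate ratio versus placebo was derived by proportional hazards regression, with 95% CI.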

Influenza A virus [3] = assay: microbe, parasite or virus in culture; format: functional; conditions: LLC-MK2, 2 h
Influenza A virus [4] = assay: microbe, parasite or virus in culture; format: functional; conditions: LLC-MK2, 4 h
Influenza A virus [5] = assay: microbe, parasite or virus in culture; format: functional; conditions: LLC-MK2, 6 h
MDCK [6] = assay: Cytotoxicity against MDCK cells assessed as effect on cell viability at 4 ug/ml; format: cell-based, Canis lupus familiaris; conditions: dog
How it was run: (§3)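 Uninfected confluent monolayers were exposed to 4 μg/ml or left untreated. Viability was assessed by dye exclusion and MTT assay. DNA and RNA synthesis were measured by 48 h labelling with 10 μCi/ml [3H]thymidine or [3H]uridine, followed by counting of trichloroacetic acid-insoluble radioactivity.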

Influenza A virus [7] = assay: microbe, parasite or virus in culture; format: functional; conditions: LLC-MK2, 4 h; remark: listed apart in the source
Mus musculus [8] = assay: Toxicity in Influenza A virus/NWS/1933(H1N1) infected in BALB/c mouse assessed as weight loss at 100 ug, ip administered once daily for 10 days and dosed 30 mins post infection; format: organism-based; conditions: in vivo
Influenza A virus [9] = assay: microbe, parasite or virus in culture; format: functional; conditions: LLC-MK2, 6 h; remark: listed apart in the source
Influenza A virus [10] = assay: microbe, parasite or virus in culture; format: functional; conditions: LLC-MK2, 8 h
Mus musculus [11] = assay: Toxicity in Influenza A virus/NWS/1933(H1N1) infected in BALB/c mouse assessed as effect on motor activity at 100 ug, ip administered once daily for 10 days and dosed 30 mins post infection; format: organism-based; conditions: in vivo
LLC-MK2 [12] = assay: Cytotoxicity against monkey LLC-MK2 cells assessed as effect on RNA synthesis at 4 ug/ml; format: cell-based, Macaca mulatta; conditions: rhesus monkey; how it was run: as §3
Influenza A virus [13] = assay: Antiviral activity against Influenza A virus/NWS/1933(H1N1) infected in BALB/c mouse assessed as survival rate at 100 ug, ip administered once daily for 10 days and dosed 30 mins post infection; format: functional, Influenza A virus (A/NWS/1933(H1N1)); how it was run: as §1
Influenza A virus [14] = assay: Antiviral activity against Influenza A virus/parrot/Ulster/73(H7N1) infected in LLC-MK2 cells assessed as of reduction in optical density values at 4 ug/ml using human RBCs by hemadsorption assay; format: functional, organism-based; conditions: A/parrot/Ulster/73(H7N1), Erythrocyte
Influenza A virus [15] = assay: microbe, parasite or virus in culture; format: functional; conditions: LLC-MK2, 8 h; remark: listed apart in the source
Influenza A virus [16] = assay: microbe, parasite or virus in culture; format: functional; conditions: LLC-MK2, 6 h; remark: listed apart in the source
Influenza A virus [17] = assay: Antiviral activity against Influenza A virus/NWS/1933(H1N1) infected in BALB/c mouse assessed as reduction in mortality rate at 100 ug, ip administered once daily for 10 days and dosed 30 mins post infection relative to untreated control; format: functional, Influenza A virus (A/NWS/1933(H1N1)); how it was run: as §2
Influenza A virus [18] = assay: microbe, parasite or virus in culture; format: functional; conditions: LLC-MK2, 8 h; remark: listed apart in the source
Influenza A virus [19] = assay: microbe, parasite or virus in culture; format: functional; conditions: LLC-MK2, 6 h; remark: listed apart in the source
Influenza A virus [20] = assay: microbe, parasite or virus in culture; format: functional; conditions: LLC-MK2, 6 h; remark: listed apart in the source
Influenza A virus [21] = assay: Antiviral activity against Influenza A virus/NWS/1933(H1N1) infected in BALB/c mouse assessed reduction in viral load in lung at 50 ug, ip measured after 6 days postinfection relative to untreated control; format: functional, organism-based; conditions: Influenza A virus (A/NWS/1933(H1N1))
How it was run: (§4)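 Groups of 5 infected BALB/c mice, dosed i.p. daily, were killed on day 6 p.i. Each lung was weighed and homogenised in RPMI 1640. Titre was by TCID50 on MDCK monolayers: 10-fold dilutions, eight wells each, 3 days, cytopathic effect scored. Expressed per gram of lung; five homogenates per group, mean ± SD.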

LLC-MK2 [22] = assay: Cytotoxicity against monkey LLC-MK2 cells assessed as effect on cell viability at 4 ug/ml; format: cell-based, Macaca mulatta; conditions: rhesus monkey; how it was run: as §3
Influenza A virus [23] = assay: Antiviral activity against Influenza A virus/NWS/1933(H1N1) infected in BALB/c mouse assessed as survival rate at 50 ug, ip administered once daily for 10 days and dosed 30 mins post infection; format: functional, organism-based; conditions: Influenza A virus (A/NWS/1933(H1N1)); how it was run: as §1
Influenza A virus [24] = assay: Antiviral activity against Influenza A virus/parrot/Ulster/73(H7N1) infected in MDCK cells assessed as of reduction in optical density values at 4 ug/ml using human RBCs by hemadsorption assay; format: functional, organism-based; conditions: A/parrot/Ulster/73(H7N1), Erythrocyte
Influenza A virus [25] = assay: microbe, parasite or virus in culture; format: functional; conditions: LLC-MK2, 8 h; remark: listed apart in the source
Influenza A virus [26] = assay: microbe, parasite or virus in culture; format: functional, organism-based; conditions: LLC-MK2, 24 h
LLC-MK2 [27] = assay: Cytotoxicity against monkey LLC-MK2 cells assessed as effect on DNA synthesis at 4 ug/ml; format: cell-based, Macaca mulatta; conditions: rhesus monkey; how it was run: as §3
Influenza A virus [28] = assay: microbe, parasite or virus in culture; format: functional; conditions: LLC-MK2, 2 h; remark: listed apart in the source
Mus musculus [29] = assay: Toxicity in Influenza A virus/NWS/1933(H1N1) infected BALB/c mouse assessed as incidence of mouse death at 100 ug, ip administered once daily for 10 days and dosed 30 mins post infection; format: organism-based; conditions: in vivo
MDCK [30] = assay: Cytotoxicity against MDCK cells assessed as effect on RNA synthesis at 4 ug/ml; format: cell-based, Canis lupus familiaris; conditions: dog; how it was run: as §3
Influenza A virus [31] = assay: Antiviral activity against Influenza A virus/NWS/1933(H1N1) infected in BALB/c mouse assessed reduction in viral load in lung at 100 ug, ip measured after 6 days postinfection relative to untreated control; format: functional, Influenza A virus (A/NWS/1933(H1N1)); how it was run: as §4
MDCK [32] = assay: Cytotoxicity against MDCK cells assessed as effect on DNA synthesis at 4 ug/ml; format: cell-based, Canis lupus familiaris; conditions: dog; how it was run: as §3
Influenza A virus [33] = assay: Antiviral activity against Influenza A virus/NWS/1933(H1N1) infected in BALB/c mouse assessed as reduction in mortality rate at 50 ug, ip administered once daily for 10 days and dosed 30 mins post infection relative to untreated control; format: functional, organism-based; conditions: Influenza A virus (A/NWS/1933(H1N1)); how it was run: as §2

NC12CC3CC(CC(C3)C1)C2 [AMANTADINE]
Survival (Influenza A virus [1]): 50% | inhibition (INH) (Influenza A virus [2]): 77%

H-AKVTMTCSAS-OH
inhibition at 4 µg/mL (Influenza A virus [3]): 96.3% | inhibition at 4 µg/mL (Influenza A virus [4]): 45.1% | inhibition at 4 µg/mL (Influenza A virus [5]): 65.2% | Activity (MDCK [6]): Non-toxic | inhibition at 4 µg/mL (Influenza A virus [7]): 62.4% | Activity (Mus musculus [8]): Non-toxic | inhibition at 4 µg/mL (Influenza A virus [9]): 76.9% | inhibition at 4 µg/mL (Influenza A virus [10]): 93.6% | Activity (Mus musculus [11]): Non-toxic | Activity (LLC-MK2 [12]): Non-toxic | Survival (Influenza A virus [13]): 50% | inhibition (Influenza A virus [14]): Active | inhibition at 4 µg/mL (Influenza A virus [15]): 71.2% | inhibition at 4 µg/mL (Influenza A virus [16]): 88.9% | inhibition (INH) (Influenza A virus [17]): 72% | inhibition at 4 µg/mL (Influenza A virus [18]): 46.5% | inhibition at 4 µg/mL (Influenza A virus [19]): 86.1% | inhibition at 4 µg/mL (Influenza A virus [20]): 49.7% | Activity (Influenza A virus [21]): Active | Activity (LLC-MK2 [22]): Non-toxic | Activity (Influenza A virus [23]): inactive | inhibition (Influenza A virus [24]): Active | inhibition at 4 µg/mL (Influenza A virus [25]): 26.8% | pEC50 (Influenza A virus [26]): 5.57 | Activity (LLC-MK2 [27]): Non-toxic | inhibition at 4 µg/mL (Influenza A virus [28]): 59.1% | Activity (Mus musculus [29]): Non-toxic | Activity (MDCK [30]): Non-toxic | fold change (FC) (Influenza A virus [31]): 2 | Activity (MDCK [32]): Non-toxic | Activity (Influenza A virus [33]): inactive
